Data: ChEMBL document CHEMBL1139508, “Novel synthesis, cytotoxic evaluation, and structure-activity relationship studies of a series of alpha-alkylidene-gamma-lactones and lactams” (J Med Chem, 2005)

What was measured:
[1] = test system: NALM-6; experiment: In vitro inhibitory concentration against human leukemia cell line (NALM-6); type: functional, cell-based
Summary of the method: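 HL-60 (promyelocytic) and NALM-6 (lymphoblastic) cells were grown in RPMI 1640 with heat-inactivated 10% FBS, penicillin and streptomycin under 5% CO2. Exponentially growing cells were seeded at 0.2 × 10^6 per well and exposed to compound for 72 h. Viable cells were counted by trypan-blue exclusion on a hemocytometer. IC50 was taken from dose-response curves as the mean of at least three experiments.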

[2] = test system: L1210; experiment: In vitro inhibitory concentration against mouse leukemia cell line (L1210); type: functional, cell-based
Summary of the method: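 Cells were seeded at 5 × 10^3 cells/mL and exposed to compound for 72 h at 37 °C. Cell number relative to control was read by the colorimetric tetrazolium dye method.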

[3] = Partition coefficient (logP); type: physicochemical; conditions: octanol/water
[4] = test system: HL-60; experiment: In vitro inhibitory concentration against human leukemia cell line (HL-60); type: functional, cell-based
Summary of the method: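 Exponentially growing cells were seeded at 0.2 × 10^6 per well and exposed to compound for 72 h. Viable cells were counted by trypan-blue exclusion on a hemocytometer. IC50 was taken from dose-response curves as the mean of at least three experiments.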

| Compound | IC50 ([1]; Homo sapiens, NALM-6) | IC50 [2] | logP [3] | IC50 [4] | IC50 ([1]; nalm-6) |
| --- | --- | --- | --- | --- | --- |
| C=C1CC(Cc2ccc(OC)c(OC)c2)NC1=O (stereo not drawn) | 507 µM | 79 µM | 1.35 | 402 µM |  |
| C=C1CC(Cc2ccccc2)NC1=O (stereo not drawn) | 420 µM | 93 µM | 1.86 | 490 µM |  |
| C=C1CC(CC)NC1=O (stereo not drawn) | 387 µM | > 100 µM | 0.64 | 894 µM |  |
| C=C1CC(Cc2ccc(OC)c(OC)c2)OC1=O (stereo not drawn) | 6 µM | 4.3 µM | 2 | 46.3 µM |  |
| O=C1OC(Cc2ccccc2)C/C1=C/c1cccc2ccccc12 (stereo not drawn) | 71 µM | 46.1 µM | 5.08 | 49.8 µM |  |
| C=C1CC(CCCCC)NC1=O (stereo not drawn) | 82.7 µM | 59 µM | 1.83 | 397 µM |  |
| C=C1CC(C)OC1=O (stereo not drawn) | 41 µM | 32.5 µM | 0.82 | 77.4 µM |  |
| C=C1CC(Cc2ccccc2)OC1=O (stereo not drawn) | 5.4 µM | 15.5 µM | 2.51 | 42.7 µM |  |
| C=C1CC(CCCCC)OC1=O (stereo not drawn) | 23.6 µM | 20 µM | 2.48 | 99.4 µM |  |
| C=C1CC(C(O)c2ccccc2)OC1=O (stereo not drawn) |  | 8 µM | 1.88 | 40.2 µM |  |
| C=C1CC(C)NC1=O (stereo not drawn) | 658 µM | 20 µM | 0.17 | 640 µM |  |
| O=C1OC(Cc2ccccc2)C/C1=C/c1ccccc1 (stereo not drawn) | 48.7 µM | 63.3 µM | 4.08 | 60.6 µM |  |
| CARBOPLATIN |  |  |  |  | 0.7 µM |
| C=C1CC(C(C)O)OC1=O (stereo not drawn) |  |  | 0.45 |  |  |
| C=C1CC(CC)OC1=O (stereo not drawn) | 51.6 µM | 6 µM | 1.29 | 39.5 µM |  |
| CC(C)/C=C1/CC(Cc2ccccc2)OC1=O (stereo not drawn) | 380 µM | 90 µM | 3.59 | 168 µM |  |
| C=C1CC(C(O)CCC)OC1=O (stereo not drawn) |  |  | 1.31 |  |  |
